{"source": "paper PMC9237996", "about": "(Toxicological Sciences, 2022)", "key": {"[1]": {"biological_target": "bile salt export pump (BSEP) (Homo sapiens, UniProt O95342)", "sequence (O95342 whole entry)": "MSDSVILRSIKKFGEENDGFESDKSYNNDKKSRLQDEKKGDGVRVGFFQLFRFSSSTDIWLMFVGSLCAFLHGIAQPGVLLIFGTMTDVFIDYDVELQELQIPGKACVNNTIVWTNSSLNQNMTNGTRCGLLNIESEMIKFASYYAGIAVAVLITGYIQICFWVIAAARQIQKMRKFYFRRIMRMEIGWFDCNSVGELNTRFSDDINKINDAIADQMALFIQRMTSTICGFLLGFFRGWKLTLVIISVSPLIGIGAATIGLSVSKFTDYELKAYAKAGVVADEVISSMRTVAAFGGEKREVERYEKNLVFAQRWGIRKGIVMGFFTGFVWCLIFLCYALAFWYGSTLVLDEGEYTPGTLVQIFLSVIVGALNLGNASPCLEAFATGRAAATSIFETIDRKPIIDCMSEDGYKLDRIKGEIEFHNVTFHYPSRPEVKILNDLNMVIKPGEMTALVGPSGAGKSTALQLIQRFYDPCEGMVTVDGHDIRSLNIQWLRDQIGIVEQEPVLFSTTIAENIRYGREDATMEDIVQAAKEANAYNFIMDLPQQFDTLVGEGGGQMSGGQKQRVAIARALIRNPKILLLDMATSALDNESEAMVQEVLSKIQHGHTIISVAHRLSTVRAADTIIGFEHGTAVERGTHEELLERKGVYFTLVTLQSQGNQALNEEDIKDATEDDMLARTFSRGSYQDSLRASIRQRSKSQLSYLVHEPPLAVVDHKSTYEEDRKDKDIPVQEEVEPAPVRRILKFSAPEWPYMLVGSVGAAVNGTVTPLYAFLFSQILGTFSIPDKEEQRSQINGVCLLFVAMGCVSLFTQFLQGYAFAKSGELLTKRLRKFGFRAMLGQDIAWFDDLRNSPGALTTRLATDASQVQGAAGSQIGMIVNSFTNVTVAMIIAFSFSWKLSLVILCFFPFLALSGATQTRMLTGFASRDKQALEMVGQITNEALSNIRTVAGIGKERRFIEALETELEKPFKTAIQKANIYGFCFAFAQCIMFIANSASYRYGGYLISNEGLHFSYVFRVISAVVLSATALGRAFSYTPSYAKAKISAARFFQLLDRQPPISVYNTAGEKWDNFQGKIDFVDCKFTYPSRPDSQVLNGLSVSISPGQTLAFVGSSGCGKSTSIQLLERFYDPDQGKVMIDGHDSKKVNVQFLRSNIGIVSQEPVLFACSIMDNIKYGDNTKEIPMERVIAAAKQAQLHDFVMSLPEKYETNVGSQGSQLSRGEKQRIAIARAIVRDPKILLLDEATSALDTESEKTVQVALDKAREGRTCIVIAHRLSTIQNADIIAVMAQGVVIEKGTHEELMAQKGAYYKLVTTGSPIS", "assay": "BSEP membrane vesicle taurocholate transport inhibition", "format": "biochemical", "summary_of_the_method": "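ATP-dependent taurocholate uptake into membrane vesicles carrying human BSEP. Transport inhibition was measured across several taurocholate concentrations crossed with several test-compound concentrations. Data were fit with Michaelis-Menten kinetics to give the Ki and the inhibition type. These values were then used as inputs to DILIsym v6A.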"}, "HepG2 cells [2]": {"system": "HepG2 cells", "assay": "Seahorse oxygen consumption rate", "format": "cell-based", "conditions": "DILIsym input parameter", "summary_of_the_method": "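Oxygen consumption rate was measured in HepG2 cells after 24 h incubation with the test compound. It was related to intracellular compound concentration, measured by LC/MS/MS on a parallel culture with lysate values corrected for lysate and cell volume. Three independent studies were run on HepG2 cells, each in triplicate. The data were translated into DILIsym v6A mitochondrial-dysfunction parameters (ETC inhibition, uncoupling).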"}, "HepG2 cells [3]": {"system": "HepG2 cells", "assay": "ROS formation by dihydroethidium", "format": "cell-based", "conditions": "for RNS/ROS production rate constant 1: DILIsym input parameter, oxidative stress", "summary_of_the_method": "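HepG2 cells were exposed to a range of test-compound concentrations for 6 or 24 h, and ROS formation was read by dihydroethidium fluorescence. Three independent studies were run, each in triplicate. Intracellular compound level came from LC/MS/MS of cell lysate from a parallel culture, corrected for lysate and cell volume. DILIsym oxidative-stress parameters were fit by simulating the data under a steady-state in vitro dosing scheme.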"}, "[4]": {"conditions": "12 weeks, clinical data, cited from earlier work"}}, "note": "Read-outs that look alike come from different tables or passages of the source."}
{"smiles": "O=C(N[C@@H]1CC[C@@H](c2cccc(F)c2F)CN(CC(F)(F)F)C1=O)N1CCC(n2c(=O)[nH]c3ncccc32)CC1", "note": "[Telcagepant, telcagepant]", "values": [{"measurement": "Ki", "setting": "[1]", "result": 19, "unit": "µM"}, {"measurement": "mode of inhibition for BSEP", "setting": "[1]", "result": "mixed"}, {"measurement": "BSEP inhibition alpha value", "setting": "[1]; Telcagepant—High parameter set", "result": 4.32, "unit": "Dimensionless"}, {"measurement": "BSEP inhibition alpha value", "setting": "[1]; Telcagepant—Low parameter set", "result": 4.32, "unit": "Dimensionless"}, {"measurement": "Uncoupler 1 effect Hill", "setting": "HepG2 cells [2]; Telcagepant—High parameter set", "result": "No effect"}, {"measurement": "Uncoupler 1 effect Km", "setting": "HepG2 cells [2]; Telcagepant—High parameter set", "result": "No effect"}, {"measurement": "Uncoupler 1 effect Vmax", "setting": "HepG2 cells [2]; Telcagepant—High parameter set", "result": "No effect"}, {"measurement": "Uncoupler 1 effect Hill", "setting": "HepG2 cells [2]; Telcagepant—Low parameter set", "result": "No effect"}, {"measurement": "Uncoupler 1 effect Km", "setting": "HepG2 cells [2]; Telcagepant—Low parameter set", "result": "No effect"}, {"measurement": "Uncoupler 1 effect Vmax", "setting": "HepG2 cells [2]; Telcagepant—Low parameter set", "result": "No effect"}, {"measurement": "RNS/ROS production rate constant 1", "setting": "HepG2 cells [3]; Telcagepant—High parameter set", "result": 0.0972, "unit": "M⁻¹ s⁻¹"}, {"measurement": "RNS/ROS production rate constant 1", "setting": "HepG2 cells [3]; Telcagepant—Low parameter set", "result": 0.0972, "unit": "M⁻¹ s⁻¹"}, {"measurement": "Observed ALT > 3X ULN in Clinic", "setting": "[4]; 140 mg BID", "result": "1.9% (5/263)"}, {"measurement": "Observed ALT > 3X ULN in Clinic", "setting": "[4]; 280 mg BID", "result": "3.2% (8/265)"}]}
{"smiles": "C[C@@H]1[C@H](c2ccccc2)C[C@H](NC(=O)c2cnc3c(c2)C[C@@]2(C3)C(=O)Nc3ncccc32)C(=O)N1CC(F)(F)F", "note": "[Ubrogepant, ubrogepant]", "values": [{"measurement": "BSEP inhibition alpha value", "setting": "[1]", "result": "No inhibition"}, {"measurement": "mode of inhibition for BSEP", "setting": "[1]", "result": "mixed"}, {"measurement": "Max inhibitory effect for ETC inhibition 3", "setting": "HepG2 cells [2]; mitochondrial dysfunction", "result": 0.4, "unit": "Dimensionless"}, {"measurement": "Uncoupler 1 effect Hill", "setting": "HepG2 cells [2]; mitochondrial dysfunction", "result": 4.3, "unit": "Dimensionless"}, {"measurement": "Uncoupler 1 effect Vmax", "setting": "HepG2 cells [2]; mitochondrial dysfunction", "result": 22.5, "unit": "Dimensionless"}, {"measurement": "RNS/ROS production rate constant 1", "setting": "HepG2 cells [3]", "result": 0.0458, "unit": "M⁻¹ s⁻¹"}]}
{"smiles": "N[C@@H]1c2cccnc2[C@H](OC(=O)N2CCC(n3c(=O)[nH]c4ncccc43)CC2)CC[C@H]1c1cccc(F)c1F", "note": "[Rimegepant, rimegepant]", "values": [{"measurement": "BSEP inhibition alpha value", "setting": "[1]", "result": "Competitive"}, {"measurement": "Ki", "setting": "[1]", "result": 27.2, "unit": "µM"}, {"measurement": "mode of inhibition for BSEP", "setting": "[1]", "result": "competitive"}, {"measurement": "Coefficient for ETC Inhibition 3", "setting": "HepG2 cells [2]; mitochondrial dysfunction", "result": 1.89, "unit": "µM"}, {"measurement": "Coefficient for ETC inhibition 1", "setting": "HepG2 cells [2]; mitochondrial dysfunction", "result": 3470, "unit": "µM"}, {"measurement": "Max inhibitory effect for ETC inhibition 3", "setting": "HepG2 cells [2]; mitochondrial dysfunction", "result": 0.45, "unit": "Dimensionless"}, {"measurement": "Uncoupler 1 effect Hill", "setting": "HepG2 cells [2]; mitochondrial dysfunction", "result": "No effect"}, {"measurement": "Uncoupler 1 effect Km", "setting": "HepG2 cells [2]; mitochondrial dysfunction", "result": "No effect"}, {"measurement": "Uncoupler 1 effect Vmax", "setting": "HepG2 cells [2]; mitochondrial dysfunction", "result": "No effect"}, {"measurement": "RNS/ROS production rate constant 1", "setting": "HepG2 cells [3]", "result": 0.0972, "unit": "M⁻¹ s⁻¹"}]}
{"smiles": "Cc1cc(C[C@@H](NC(=O)N2CCC(c3cc4ccccc4[nH]c3=O)CC2)C(=O)N2CCN(C3CCN(C)CC3)CC2)cc2cn[nH]c12", "note": "[Zavegepant, zavegepant]", "values": [{"measurement": "BSEP inhibition alpha value", "setting": "[1]", "result": 1.368, "unit": "Dimensionless"}, {"measurement": "Ki", "setting": "[1]", "result": "> 340", "unit": "µM"}, {"measurement": "mode of inhibition for BSEP", "setting": "[1]", "result": "mixed"}, {"measurement": "Coefficient for ETC Inhibition 3", "setting": "HepG2 cells [2]; mitochondrial dysfunction", "result": 2, "unit": "µM"}, {"measurement": "Coefficient for ETC inhibition 1", "setting": "HepG2 cells [2]; mitochondrial dysfunction", "result": 1600, "unit": "µM"}, {"measurement": "Max inhibitory effect for ETC inhibition 3", "setting": "HepG2 cells [2]; mitochondrial dysfunction", "result": 1.5, "unit": "Dimensionless"}, {"measurement": "RNS/ROS production rate constant 1", "setting": "HepG2 cells [3]", "result": "No ROS production"}, {"measurement": "Oxidative stress / increase in ROS in vitro", "setting": "HepG2 cells [3]; qualitative, DHE staining, HepG2, 24-h incubation", "result": "did not cause an increase in ROS"}]}
{"smiles": "C[C@@H]1[C@H](c2c(F)ccc(F)c2F)C[C@H](NC(=O)c2cnc3c(c2)C[C@@]2(C3)C(=O)Nc3ncccc32)C(=O)N1CC(F)(F)F", "note": "[Atogepant, atogepant]", "values": [{"measurement": "BSEP inhibition alpha value", "setting": "[1]", "result": 0.64, "unit": "Dimensionless"}, {"measurement": "Ki", "setting": "[1]", "result": 144, "unit": "µM"}, {"measurement": "Coefficient for ETC Inhibition 3", "setting": "HepG2 cells [2]; mitochondrial dysfunction", "result": 0.1, "unit": "µM"}, {"measurement": "Coefficient for ETC inhibition 1", "setting": "HepG2 cells [2]; mitochondrial dysfunction", "result": "38 170 µM"}, {"measurement": "Max inhibitory effect for ETC inhibition 3", "setting": "HepG2 cells [2]; mitochondrial dysfunction", "result": 0.2, "unit": "Dimensionless"}, {"measurement": "Uncoupler 1 effect Hill", "setting": "HepG2 cells [2]; mitochondrial dysfunction", "result": "No effect"}, {"measurement": "Uncoupler 1 effect Km", "setting": "HepG2 cells [2]; mitochondrial dysfunction", "result": "No effect"}, {"measurement": "Uncoupler 1 effect Vmax", "setting": "HepG2 cells [2]; mitochondrial dysfunction", "result": "No effect"}, {"measurement": "RNS/ROS production rate constant 1", "setting": "HepG2 cells [3]", "result": 0.0947, "unit": "M⁻¹ s⁻¹"}]}
